Drawing on ChEMBL document CHEMBL1149831, “Synthesis of 2-aryl-4-(benzimidazol-2-yl)-1,2-dihydro[1,2,4]triazino-[4,5-a]benzimidazol-1-one derivatives with preferential cytotoxicity against carcinoma cell lines” (Eur J Med Chem, 2008), this text covers IC50 for 15 compounds.

Format in all cases: functional, cell-based
In test [1] the test system is PC-3. Description: Cytotoxicity against human PC3 cells after 72 hrs by MTT assay. The note with it: PC-3, 72 h. In short, it runs like this: (§1)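 Cells grown in DMEM/RPMI 1640 with 5 g/L glucose, 2 mM glutamine, penicillin/streptomycin, 10% fetal calf serum and NaHCO3. Seeded in 96-well plates and left 24 h at 37 °C, 5% CO2 before compound addition. Exposure then ran 72 h, each concentration in duplicate. MTT added for 1-4 h and formazan dissolved overnight in 10% aq. SDS (pH 5.5). OD read at 540 nm, with IC50 taken from dose-response curves.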
(In general: Tetrazolium dyes change colour on reduction, which living cells bring about.)

In test [2] the test system is CCRF-CEM. Description: Cytotoxicity against human CEM-DNR bulk cells after 72 hrs by MTT assay. In short, it runs like this:
as §1

The test system of test [3] is K562. Description: Cytotoxicity against human K562 cells after 72 hrs by MTT assay. The conditions noted are these: K562, 72 h. The gist of the method:
as §1

The test system of test [4] is CCRF-CEM. The test can be described thus: Cytotoxicity against human CEM cells after 72 hrs by MTT assay. In short, it runs like this:
as §1

Test [5] deals with U-118-MG. Description: Cytotoxicity against human U118Mg cells after 72 hrs by MTT assay. The gist of the method:
as §1

In test [6] the test system is A549. The test can be described thus: Cytotoxicity against human A549 cells after 72 hrs by MTT assay. The conditions noted are these: A549, 72 h. The gist of the method:
as §1

Test [7] concerns HCT-116. The test can be described thus: Cytotoxicity against human HCT116 cells expressing wild type p53 after 72 hrs by MTT assay. The conditions noted are these: HCT-116, 72 h. The gist of the method:
as §1

The test system of test [8] is HT-29. The test can be described thus: Cytotoxicity against human HT29 cells after 72 hrs by MTT assay. The conditions noted are these: HT-29, 72 h. The gist of the method:
as §1

Test [9] deals with K562. The test can be described thus: Cytotoxicity against human K562-Tax cells after 72 hrs by MTT assay. The note with it: K562, 72 h. In short, it runs like this: as §1
In test [10] the test system is HCT-116. Description: Cytotoxicity against human HCT116 cells expressing mutant p53 after 72 hrs by MTT assay. The conditions noted are these: HCT-116, 72 h. The gist of the method: as §1
The test system of test [11] is MCF7. The test can be described thus: Cytotoxicity against human MCF7 cells after 72 hrs by MTT assay. The conditions noted are these: MCF7, 72 h. The gist of the method:
as §1

In general, IC50 refers to the midpoint of a concentration-inhibition curve. Lower therefore signals higher potency.

Molecules are shown by their SMILES.

For `Clc1ccc(NN=C(c2nc3ccccc3[nH]2)c2nc3ccccc3[nH]2)cc1`, the IC50 in test [1] is 250 µM; in test [2] it was 112 µM; in test [3] it was 200 µM; in [4] it was 42.5 µM; in [5] it was 250 µM; in test [6], 2.8 µM. In addition, the IC50 in test [7] turned out to be 201 µM; in test [8], 114 µM; in test [9] it was 159 µM; in test [10] it was 16.8 µM; in test [11], 140 µM.
In the case of `c1ccc(NN=C(c2nc3ccccc3[nH]2)c2nc3ccccc3[nH]2)cc1`, the half-maximal inhibitory concentration (IC50) in [1] is 248 µM; in [2], 27.9 µM; in test [3], 114 µM; in [4], 13 µM; in test [5], 160 µM; in [6], 3.8 µM. The concentration for half-maximal inhibition (IC50) in [7] amounted to 162 µM; in [8], 81.9 µM; in test [9], 144 µM; in [10] it was 17.6 µM; in [11] it was 83.2 µM.
As for `O=c1n(-c2ccccc2)nc(-c2nc3ccccc3[nH]2)c2nc3ccccc3n12`, the IC50 is 13.6 µM in [1]; 45.6 µM in test [2]; 23.5 µM in [3]; 12.2 µM in test [4]; 12 µM in [5]; 11.5 µM in test [6]. The concentration for half-maximal inhibition (IC50) in test [7] stood at 38.1 µM; in test [8], 8 µM; in [9] it was 42.7 µM; in test [10], 8.6 µM; in test [11], 74.8 µM.
In the case of `COc1ccc(NN=C(c2nc3ccccc3[nH]2)c2nc3ccccc3[nH]2)cc1`, the concentration for half-maximal inhibition (IC50) in test [1] is 250 µM; in test [2], 96.7 µM; in test [3], 116 µM; in test [4], 10.9 µM; in test [5], 250 µM; in test [6], 0.5 µM. The 50% inhibitory concentration (IC50) in [7] is 35.7 µM; in test [8], 114 µM; in test [9], 235 µM; in [10] it was 66.5 µM; in test [11] it was 215 µM.
On to `O=[N+]([O-])c1ccc(NN=C(c2nc3ccccc3[nH]2)c2nc3ccccc3[nH]2)cc1`, for which the concentration for half-maximal inhibition (IC50) in test [1] worked out at 218 µM; in test [2], 140 µM; in test [3], 190 µM; in [4], 58.4 µM; in [5] it was 250 µM; in [6], 0.7 µM. The IC50 in test [7] was determined as 11.7 µM; in [8], 17.7 µM; in [9] it was 101 µM; in [10] it was 4.7 µM; in test [11], 94.8 µM.
In the case of `Cc1ccc(-n2nc(-c3nc4ccccc4[nH]3)c3nc4ccccc4n3c2=O)cc1`, the IC50 amounted to 40.8 µM in test [1]; 61.2 µM in test [2]; 18.3 µM in test [3]; 18.5 µM in [4]; 17.9 µM in test [5]; 14.7 µM in test [6]. The IC50 in test [7] was determined as 7.8 µM; in [8], 15.2 µM; in test [9] it was 20.9 µM; in test [10], 7.6 µM; in [11] it was 34.1 µM.
`O=c1n(-c2ccc(Cl)cc2)nc(-c2nc3ccccc3[nH]2)c2nc3ccccc3n12`: the half-inhibitory concentration (IC50) in [1] was determined as 242 µM; in [2], 51.2 µM; in [3] it was 134 µM; in [4] it was 83.6 µM; in test [5] it was 247 µM; in test [6], 1.2 µM. Further, the IC50 was found to be 73.9 µM in test [7]; 88.6 µM in test [8]; 167 µM in test [9]; 2.3 µM in test [10]; 140 µM in test [11].
Regarding `CCOC(=O)n1c(-c2nn(-c3ccc(C)cc3)c(=O)n3c2nc2ccccc23)nc2ccccc21`, the IC50 in test [1] worked out at 165 µM; in test [2], 29.6 µM; in [3] it was 140 µM; in [4], 25.5 µM; in test [5], 147 µM; in test [6] it was 71 µM. In addition, the 50% inhibitory concentration (IC50) in test [7] amounted to 46.3 µM; in [8], 96.2 µM; in test [9], 53.7 µM; in test [10], 44.4 µM; in [11] it was 134 µM.
Consider `CCOC(=O)n1c(-c2nn(-c3ccc(OC)cc3)c(=O)n3c2nc2ccccc23)nc2ccccc21`, for which the IC50 in test [1] was determined as 145 µM; in test [2], 111 µM; in [3], 14 µM; in [4], 31.8 µM; in test [5], 54.3 µM; in test [6] it was 44.4 µM. For the same compound, the IC50 worked out at 42.8 µM in test [7]; 38.7 µM in [8]; 7.8 µM in [9]; 46.3 µM in [10]; 51.6 µM in test [11].
For the compound `CCOC(=O)n1c(-c2nn(-c3ccc([N+](=O)[O-])cc3)c(=O)n3c2nc2ccccc23)nc2ccccc21`, the IC50 was 125 µM in [1]; 224 µM in test [2]; 166 µM in test [3]; 155 µM in [4]; 6.2 µM in test [5]; 4.4 µM in [6]. In addition, the IC50 in test [7] stood at 70.7 µM; in test [8], 21.9 µM; in [9] it was 196 µM; in test [10], 5.4 µM; in test [11], 144 µM.
In the case of `Cc1ccc(NN=C(c2nc3ccccc3[nH]2)c2nc3ccccc3[nH]2)cc1`, the IC50 came to 250 µM in [1]; 87.6 µM in [2]; 160 µM in test [3]; 26.5 µM in [4]; 250 µM in test [5]; 0.6 µM in [6]. Moreover, the 50% inhibitory concentration (IC50) was determined as 195 µM in [7]; 95.9 µM in test [8]; 239 µM in test [9]; 10.5 µM in test [10]; 95.8 µM in test [11].
As to `CCOC(=O)n1c(-c2nn(-c3ccccc3)c(=O)n3c2nc2ccccc23)nc2ccccc21`, the IC50 in test [1] came out at 37.5 µM; in [2], 18.4 µM; in test [3] it was 69.4 µM; in [4] it was 58.6 µM; in test [5], 17.7 µM; in [6], 18 µM. Besides, the IC50 in [7] is 11.4 µM; in [8], 15.2 µM; in [9] it was 42.2 µM; in [10], 10.8 µM; in [11], 35.1 µM.
With `COc1ccc(-n2nc(-c3nc4ccccc4[nH]3)c3nc4ccccc4n3c2=O)cc1`, the IC50 was 24.6 µM in test [1]; 35.4 µM in test [2]; 8.7 µM in test [3]; 3.5 µM in test [4]; 10 µM in test [5]; 8.7 µM in test [6]. In addition, the half-inhibitory concentration (IC50) in test [7] was determined as 6.9 µM; in test [8], 6 µM; in test [9], 7.5 µM; in test [10], 3.6 µM; in test [11] it was 10.7 µM.
With `CCOC(=O)n1c(-c2nn(-c3ccc(Cl)cc3)c(=O)n3c2nc2ccccc23)nc2ccccc21`, the half-maximal inhibitory concentration (IC50) in [1] worked out at 150 µM; in [2], 111 µM; in [3], 14.1 µM; in [4], 31.8 µM; in test [5] it was 12.4 µM; in test [6] it was 4 µM. The IC50 in test [7] was determined as 7.7 µM; in test [8] it was 29.7 µM; in test [9], 7.9 µM; in test [10] it was 6.4 µM; in test [11], 21.3 µM.
Take `O=c1n(-c2ccc([N+](=O)[O-])cc2)nc(-c2nc3ccccc3[nH]2)c2nc3ccccc3n12`: the IC50 was 250 µM in test [1]; 190 µM in [2]; 210 µM in test [3]; 103 µM in test [4]; 250 µM in test [5]; 2.2 µM in [6]. Moreover, the half-inhibitory concentration (IC50) in test [7] came to 250 µM; in [8], 248 µM; in [9], 250 µM; in test [10] it was 250 µM; in test [11], 250 µM.
